These results are taken from ChEMBL document CHEMBL5223075, “Discovery of thienothiazolocarboxamide analogues as novel anti-tubercular agent” (Bioorg Med Chem, 2020).

The structures appear in SMILES notation. In brackets after ≈: the same amount, converted by molar mass. Activity calls are given as the source filed them. No cut-off for these calls is given here.

Data set [1] relates to Mycobacterium tuberculosis. In words: Antitubercular activity against Mycobacterium tuberculosis H37Rv ATCC 27294 expressing the green fluorescence protein assessed as inhibition of bacterial growth by measuring GFP fluorescence incubated for 5 days by fluorescence based plate reader analysis. Particulars: H37Rv ATCC 27294, 120 h. The data set is classed as functional, organism-based. The method, boiled down:
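H37Rv-GFP was grown 14 days in 7H9/OADC/Tween/glycerol/hygromycin, washed, and seeded at ~3×10^6 CFU/mL. Compounds were given as 10-point 2-fold series starting at 20 or 1 µM, in 1% DMSO final. Plates ran 5 days at 37°C, 5% CO2, with rifampicin 1 µg/mL as positive control. GFP fluorescence was read and IC50 taken from a 4-parameter sigmoid fit.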

Data set [2] relates to Mycobacterium tuberculosis. Nature of the data set: Antitubercular activity against Mycobacterium tuberculosis H37Rv ATCC 27294 expressing the green fluorescence protein infected in mouse RAW264.7 cells assessed as inhibition of bacterial growth pre-infected with cell followed by compound addition and measured after 5 days by Hoechst 33342 staining based analysis. In kind it is functional, organism-based. Particulars: H37Rv ATCC 27294, RAW264.7, 120 h. The method in brief: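 RAW 264.7 cells, passages 2-9, were infected with washed H37Rv-GFP at MOI 20 for 2 h at 37°C with shaking. Cells were washed and plated at 20,000/well over 2-fold compound dilutions for 5 days. Nuclei were stained with 5 µM Hoechst (final) and 3 fields/well imaged. Four parameters (cell count, bacterial area, area per infected cell, infected-cell ratio) were each fitted by 4-parameter sigmoid, and the IC50s averaged.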

Data set [3] in a line: Metabolic stability in human liver microsome assessed as phase I mediated metabolite formation by measuring half-life. In kind it is ADME. The following applies: microsomes.
A short description of data set [4]: Metabolic stability in mouse liver microsome assessed as phase I mediated metabolite formation by measuring half-life. In kind it is ADME. Particulars: microsomes. A general note: Liver microsomes are a subcellular fraction often used to study metabolism.
The nature of data set [5]: Solubility of the compound at pH 7.4. The data set is classed as physicochemical. The following applies: buffer.
Data set [6] is described as follows: Solubility of the compound at pH 2.1. In kind it is physicochemical. The following applies: buffer.
Data set [7] can be described thus: Metabolic stability in human liver microsome assessed as phase II mediated metabolite formation by measuring half-life. The data set is classed as ADME. The following applies: microsomes.
A short description of data set [8]: Metabolic stability in mouse liver microsome assessed as phase II mediated metabolite formation by measuring half-life. The data set is classed as ADME. The following applies: microsomes.
Data set [9] can be described thus: Stability in human plasma measured after 2 hrs. The data set is classed as ADME, cell-free. The following applies: read-out: Stability.
Data set [10] is described as follows: Stability in mouse plasma measured after 2 hrs. The data set is classed as ADME, cell-free. Particulars: read-out: Stability.
Data set [11] in a line: Protein binding in human plasma. The data set is classed as ADME, cell-free. The following applies: read-out: PPB (converted).
Data set [12] can be described thus: Protein binding in mouse plasma. The data set is classed as ADME, cell-free. Particulars: read-out: PPB (converted).
The test system of another data set is A549. In words: Cytotoxicity against human A549 cells assessed as inhibition of cell growth. In kind it is functional, cell-based.
Data set [13] in a line: Cytotoxicity against HEK293 cells assessed as inhibition of cell growth. In kind it is toxicity, cell-based. Particulars: human.
Another data set concerns HepG2. Nature of the data set: Cytotoxicity against human HepG2 cells assessed as inhibition of cell growth. The data set is classed as functional, cell-based.
A further data set concerns Jurkat. Nature of the data set: Cytotoxicity against human Jurkat cells assessed as inhibition of cell growth. In kind it is functional, cell-based.
The nature of data set [14]: Genotoxicity in Salmonella typhimurium TA98 by Ames mutagenicity test. The data set is classed as toxicity. Particulars: salmonella enterica subsp. enterica serovar typhimurium.
A short description of data set [15]: Genotoxicity in Salmonella typhimurium TA100 by Ames mutagenicity test. Particulars: salmonella enterica subsp. enterica serovar typhimurium. In kind it is toxicity.
Data set [16] in a line: Genotoxicity in Salmonella typhimurium TA98 in the presence of S9 fraction by Ames mutagenicity test. The data set is classed as toxicity, subcellular. The following applies: salmonella enterica subsp. enterica serovar typhimurium.
Data set [17] can be described thus: Genotoxicity in Salmonella typhimurium TA100 in the presence of S9 fraction by Ames mutagenicity test. The following applies: salmonella enterica subsp. enterica serovar typhimurium. In kind it is toxicity, subcellular. For orientation: In the Ames test, an excess of revertant colonies over the control signals mutagenicity.
Data set [18] in a line: Half-life in BALB/c mouse at 2 mg/kg, iv by LC-MS analysis. In kind it is ADME, organism-based. Particulars: in vivo. The method in brief:
(§1)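 Female BALB/c mice, 6-8 weeks old. Dosed i.v. at 2 or 3 mg/kg, or orally at 10 mg/kg. Vehicles varied by compound: DMSO/Captisol, DMSO/PEG400/SBE-b-CD, or DMSO/Cremophor EL/Captisol. Blood was held at 4°C within 1 h, then centrifuged at 3200 × g for 10 min at 4°C. Plasma was kept at 4°C, and compound levels were measured by LC-MS.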

Data set [19] is described as follows: Clearance in BALB/c mouse at 2 mg/kg, iv by LC-MS analysis. The data set is classed as ADME, organism-based. Particulars: in vivo. The method, boiled down: as §1
Data set [20] can be described thus: Volume of distribution at steady state in BALB/c mouse at 2 mg/kg, iv by LC-MS analysis. The following applies: in vivo, read-out: Vdss. The data set is classed as ADME, organism-based. The method in brief:
as §1

Data set [21] can be described thus: Half-life in BALB/c mouse at 10 mg/kg, po by LC-MS analysis. The following applies: in vivo. In kind it is ADME, organism-based. The method in brief: as §1
Data set [22] is described as follows: Cmax in BALB/c mouse at 10 mg/kg, po by LC-MS analysis. The data set is classed as ADME, organism-based. More on the design: dose 10 mg/kg, route po. The following applies: in vivo. The method in brief:
as §1

Data set [23] is described as follows: AUClast in BALB/c mouse at 10 mg/kg, po by LC-MS analysis. The data set is classed as ADME, organism-based. More on the design: dose 10 mg/kg, route po. The following applies: in vivo. The method, boiled down: as §1
The nature of data set [24]: Oral bioavailability in BALB/c mouse at 10 mg/kg by LC-MS analysis. The data set is classed as ADME, organism-based. Particulars: in vivo. The method in brief:
as §1

Data set [25] can be described thus: Drug concentration in BALB/c mouse plasma at 10 mg/kg, po by LC-MS analysis. In kind it is ADME, organism-based. The following applies: in vivo. The method, boiled down:
as §1

Data set [26] in a line: Drug concentration in BALB/c mouse lung at 10 mg/kg, po by LC-MS analysis. The data set is classed as ADME, organism-based. The following applies: in vivo. The method in brief:
as §1

The nature of data set [27]: Ratio of drug concentration in lung to plasma in BALB/c mouse at 10 mg/kg, po by LC-MS analysis. In kind it is ADME, organism-based. The method, boiled down:
as §1

Data set [28] is described as follows: Tmax in BALB/c mouse at 10 mg/kg, po by LC-MS analysis. Particulars: in vivo. The data set is classed as ADME, organism-based. The method in brief: as §1
Data set [29] has as its system Mycobacterium tuberculosis. In words: Antibacterial activity against Mycobacterium tuberculosis H37Rv ATCC 27294 infected in BALB/c mouse assessed as reduction in bacterial load in lungs at 25 to 100 mg/kg, po administered five times a week for 28 days. The data set is classed as functional, organism-based. Particulars: dose 25-100 mg/kg, time 28.0 day. The method, boiled down:
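Female BALB/c mice, 6-8 weeks old, were infected intranasally with ~300-600 CFU H37Rv, 5 mice per group. Oral gavage began at day 21, 5 days/week for 4 weeks. Lungs were taken a day after the last dose, homogenized in PBS, serially diluted and plated in duplicate on 7H11-OADC agar for 2-5 weeks at 37°C. Detection limit ~2.3 logs. Bonferroni test against vehicle-treated mice.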

What is called IC50 is the concentration that inhibits the measured activity by half. One may read the solubility as how much of the substance goes into solution per volume. In the case of `Cc1ccc(-c2ccc(NC(=O)c3cc4sc(NCCN5CCOCC5)nc4s3)cc2)nc1`, the results for the IC50 in [1] and in data set [2] were 1350 nM and 310 nM, respectively. For the same compound, the t1/2 in data set [3] is 0.348 h; in data set [4], 0.452 h. Further, the solubility stood at 1.3 µg/mL (≈ 2.71 µM) in data set [5] and 52.3 µg/mL (≈ 109 µM) in data set [6].
For `Cc1nc2cc(NC(=O)c3cc4sc(NCCN5CCOCC5)nc4s3)ccc2o1`, the IC50 was determined as 1350 nM in data set [1] and 470 nM in data set [2]. Also, the t1/2 in data set [3] and in data set [4] was greater than 1 h throughout. In addition, the solubility in [5] was found to be 2.1 µg/mL (≈ 4.73 µM); in [6] it was 37.1 µg/mL (≈ 83.6 µM).
As to `Cc1nc2cc(NC(=O)c3cc4sc(N(C)CCO)nc4s3)ccc2o1`, the results for the half-maximal inhibitory concentration (IC50) in data set [1] and in data set [2] were 880 nM and 1300 nM, respectively. Further, the results for the t1/2 in data set [3] and in [4] were greater than 1 h and 0.628 h, respectively. Also, the figures for the solubility in data set [5] and in [6] were 4.5 µg/mL (≈ 11.6 µM) and 20.6 µg/mL (≈ 53 µM), respectively.
A word on the half-life: it is the time in which the quantity being followed falls by half. Read a high half-life as slow loss. Usually clearance stands for the volume of plasma or blood freed of the substance per unit of time. Usually Cmax stands for the peak of the concentration-time curve. In general, AUC(0-t) refers to exposure summed from dosing to a finite time, without extrapolation to infinity. A word on the bioavailability: it is the share of a dose that reaches the circulation, judged against a reference dose that is usually intravenous. Read a low bioavailability as poor availability. One may read the Kp as tissue or fluid exposure divided by exposure in the circulation. In general, Tmax refers to the time at which the peak concentration occurs. For the compound `Cc1nc2cc(NC(=O)c3cc4sc(N5CCC(C(=O)N(C)C)CC5)nc4s3)ccc2o1`, the IC50 in data set [1] was 500 nM; in data set [2], 510 nM; in the data set on A549, greater than 50000 nM; in data set [13], greater than 50000 nM; in the data set on HepG2, greater than 50000 nM; with Jurkat, greater than 50000 nM. The t1/2 in data set [3] was greater than 1 h; in data set [4] it was greater than 1 h; in [7] it was 1.66 h; in data set [8], 2.07 h. For the same compound, the figures for the solubility in data set [5] and in data set [6] were 1.2 µg/mL (≈ 2.56 µM) and 4 µg/mL (≈ 8.52 µM), respectively. Further, the results for the remaining at 2 h in data set [9] and in data set [10] were 86.1% and 95.7%, respectively. Also, the fraction unbound is 0.049 in data set [11] and 0.036 in data set [12]. The Activity result in data set [14], in data set [15], in data set [16] and in data set [17] was “Non-Toxic” each time. Also, the half-life was 0.92 h in data set [18] and 0.99 h in [21]. This compound also showed a clearance in data set [19] of 11.8 mL/min/kg. Moreover, the Vd in data set [20] came to 0.701 L/kg. The Cmax in data set [22] turned out to be 7010 ng/mL. In data set [23], this compound showed an AUC(0-t) of 10000 ng·h/mL. In addition, the bioavailability in data set [24] was 71.2%. This compound came in with a Cp in data set [25] of 4400 ng/mL. This compound also returned a Ct in data set [26] of 2986 ng/mL. Also, the Kp in [27] was 0.7. The Tmax in data set [28] worked out at 1 h. In addition, the outcome in [29] was inactive.
